# In the EternaBench riboswitch data:
# System: MS2 coat protein
# Test: apparent Kd, MS2 coat protein; higher = weaker binding; RNA-MaP array; FMN 200 µM where present
# Summary of the method: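 Each design was made on Illumina sequencing-chip clusters by stalled E. coli RNA polymerase and titrated with SNAP-549-labelled MS2 coat protein from 0.7 or 1.5 nM, doubling to 3 µM, in the absence and then the presence of constant ligand. The buffer was 100 mM Tris-HCl pH 7.5, 80 mM KCl, 4 mM MgCl2, BSA, DTT, yeast tRNA and Tween-20. The apparent Kd is the median of filtered per-cluster fits of binding curves, with green signal normalised to red-channel RNA signal and control-cluster median Fmax.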
# [1] = designed as: ON switch for flavin mononucleotide, no ligand
# [2] = ligand present: flavin mononucleotide, designed as: ON switch for flavin mononucleotide
# [3] = designed as: OFF switch for flavin mononucleotide, no ligand
# [4] = ligand present: flavin mononucleotide, designed as: OFF switch for flavin mononucleotide
Sequence,apparent Kd [1] [nM],apparent Kd [2] [nM],apparent Kd [3] [nM],apparent Kd [4] [nM]
UGGUCAUCAUCAGGAUAUUAACAUGGGCUACAUUAAGAAGGGAUAGUGAGAUAGGAACUGAAACAUGAGGAUCACCCAUGUUGU,96.9,44.2,,
GACUUGUAAGGAUAUCGUGCAAGUUUCAAAAGAGGCUUGUGCGAGAAGGUACAUGAGGAUCACCCAUGUAGGUU,,,27,56.6
ACUAACGAAGGAUAUACUAACGAAACUAAUGCAUAGAUAAAACAUGAGGAUCACCCAUGUAGAAGGUCGAGACU,,,22.5,25.5
UACUUCCGAGGAUAUACAUGAGGAUCACCCAUGUGCUUCAGCAUUUUUUGAUGCAUGGGUAGAAGGCGGUAGUU,,,315,270
CUGAGCUGAGGAUAUACAUGAGGAUCACCCAUGUGUUGGAGCUUGCGUACAGGCAGAUGUAGAAGGCAGUUCGG,,,23.6,88.2
ACGGCAGUCAGAGGAUAUGGUUACAUGAGGAUCACCCAUGUCAAGGGUCUAAUUAAGUAUAACUACUAGAAGGCUGAAGGCCUA,,,154,113
GGCGGUUUGGCAGGAUAUCGGAAACAGACCAAACGAGAAGGGCCUACAUGGCAAUGCGAAAGCAGACAUGAGGAUCACCCAUGU,84.9,72.2,,
ACAUGAUACUAGGAUAUCAGCAUACUUCAAUGUUGAGAAGGAGUAACAUGAGGAUCACCCAUGUAUCCAACAUG,,,46.9,219
UUUUUUUUUAGAGGAUAUAUUGUGUGUUAUAUAAUAGAAGGCUAAACAUGUGACAUACACAUGAGGAUCACCCAUGUUUUGUUU,31.6,27,,
AGAAAUUAGUGAGGAUAUGCAUAAAUUGUAGCUGCAGAAGGCACGGACCACAAGACAUGAGGAUCACCCAUGUGGUAUUUAGAU,,,29.9,34.9
GGAGCACACAUUAACAUGAGGAUCACCCAUGUCAAAAGACAUGAGGAUAUGGAUCCGAAAAGGAUCCAGAAGGCAUCGUGCUCC,413,24.7,,
AGACUGCGUAGAAUUAGCAGCCGGCAGGAUAUGACAUGAGGAUCACCCAUGUGAACUCCAUUGGGUCAGAAGGGCCACGACACA,,,21.8,147
UUGGACGUCGUAGGAUAUGUAGGAUAUUCCUACAUGAGGAUCACCCAUGUUGACAUGGAAGAAGGACAGAAGGACGAAGUCCAU,261,4.54,,
GUAGUAUUAAGUUCAUAAUAUAGGAUAGAAGGUGAAAAUUUGACAUGAGGAUCACCCAUGUAAUUCAAGGAUAUGUAGUAACUC,97.7,80.1,,
GUUAAGGUAGGAUAUACGAUAAUAUAGGGUAGAUAUAGAACACAUGAGGAUCACCCAUGUAGAAGGACCAAUUG,,,29.5,88.9
GGGUACAUCGGAGGAUAUCAUGUAAAUACAUGAGGAUCACCCAUGUCGCUGGAGACAUCGGAGAUUGAGAAGGCCGAUGUACCG,26.6,303,,
UUAUGUGUUGUAGGAUAUCAUUAGAUUUGUAAUUUAAUUGUAAUUUACAUAUGAGAAGGACAUUUACAUGAGGAUCACCCAUGU,,,12.5,9.6
GGGCAAUUAGGAUAUACAUGAGGAUCACCCAUGUGGAAGCCCGGACAGGUAAUCCACUGUAGAAGGGAUUGCGG,,,14.8,15
GUGCAUUACGAGAAGGCGUACUGGUGAAUAUAAAACGACAAAGGUACAUGAGGAUCACCCAUGUACGAGGAUAUCGAUUUGGCU,,,11,39.7
CUAGAUAUGUAAGGAUAUAUAGUGGAAUACACUAUAGAAGGUAUGUGAGAACAUGAGGAUCACCCAUGUCAUUGGAUAUCUAGA,33.7,37.6,,
GUUAGUAUCUAGGAUAUCUAGUACAUAGUAUCUAGAGAAGGAGAUACAUGAGGAUCACCCAUGUUCUGUGUUCU,,,25.4,70.4
GUGUACAGAGGAUAUGCACGAGUAGUUACGAAAGUAACUAUACAUGAGGAUCACCCAUGUAGAAGGCUGUACAC,,,13.5,16.6
GACAUGGUCUAGAAGGGCUAUCUAUUUAAGUACGAUUUAGAACAGCAUAGCAGGAUAUGGCUAACAUGAGGAUCACCCAUGUUC,40.5,18.7,,
AACAGACAUGAGGAUCACCCAUGUAGAAUUAUGGGAGGAUAUACAAAGACGAGAGUCAGAGUAGAAGGCCUAGGAC,46.5,29.9,,

Sequence,apparent Kd [1] [nM],apparent Kd [2] [nM],apparent Kd [3] [nM],apparent Kd [4] [nM]
GGUUGGCGAGGAUAUACAUGAGGAUCACCCAUGUGGUCCUGCGGUGGUCUCGCCCUUUGUAGAAGGCGCGGGUC,,,35.7,30.6
GAGCUCAAGCAGAAGGCCAUAUGUCAAUCGACAUGAGGAUCACCCAUGUAUGAGCUCGGCGUCGUGGAGGAUAUGCAGGCUCUA,351,17.6,,
CCAAUGUAAGGAUAUGACAAUGGUAUCUUCGGAUACCAUUGUCAGAAGGUACAUGAGGAUCACCCAUGUACAAA,,,14.3,16.6
AUGCUGUCAGGAUAUCGUUAAUUUAGUUGUUUGUAUUAGUUCGAGAAGGGACAUGAGGAUCACCCAUGUUUGUA,,,30.8,37.4
UUUUAGUCAGGAUAUACAUGAGGAUCACCCAUGUAAAAUUUUAAUUUAAUUUUAAGGUGUAGAAGGGACAAUUC,,,48,38.6
AAAAAGUCAGGAUAUGUCAAAAGUCACAAAAGUGACAAAAGACAGAAGGGACAUGAGGAUCACCCAUGUAAAAA,,,29,46.4
GGAUCGAAUGUGAGGAUAUACCUAUGGAAACAUAGGUAGAAGGCACAUGAGGAUCACCCAUGUUCCUACGGUCC,,,92.2,577
AUCCUGCGAGGAUAUACAUAAUUUUUUUCAUUUGGUUGCGAACAUGAGGAUCACCCAUGUAGAAGGUGCUUCAC,,,66.7,62.5
AUCCAGGUAACAUGAGGAUCACCCAUGUUCCUUCGCUCUGGCAAGGAUAUGAAGGGAUUGUCCCAUCAGAAGGUGCAUGGGUGC,23,19.9,,
GUGACGAAUGUAGGAUAUGCUGAGGAAUACUCAGCAGAAGGACAUGAGGAUCACCCAUGUCAUCCUUAUAAUAAAUAACGUCAC,,,12.6,18.1
GUGGACGUCGUAGGAUAUGUAGGAUAUUCCUACAUGAGGAUCACCCAUGUUGAAAUGGAAGAAGGACAGAAGGACGAUGUCCAG,58.5,12.7,,
GAGCUAUGAGGAUAUGCAUAUAUACGGAUUCGUGUAGUACUACAUGAGGAUCACCCAUGUAGAAGGCGUGGCUG,,,13.4,16.7
GGGCGGAAUACAUGAGGAUCACCCAUGUCAGAAAGGGUAAUCAGAAGGUACUAUUAGAGAAAGAGUAAGGAUAUGAAUCCGCCC,906,158,,
GGAUAGGACAGAGGAUAUACGUGCUAGAGAUACUAGCAAAAUUUCCUCACAUGAGGAUCACCCAUGUAGAAGGCUGUCCUAUCA,,,16.7,380
UUGAAUCGAAACAUGAGGAUCACCCAUGUGUCGUAGGUAGCAUAGGAUAUGUACAUACUGUUGGGAUAGAAGGAUGAUGAUGCU,8.62,7.47,,
UGUCGGAGCAGAGGAUAUUACAUGAGGAUCACCCAUGUAUGAACCACUAGCUGGAAACAGCAAUGUAAGAAGGCUGCUCCGACA,,,7.43,51.8
GCACGACAUGUAGGAUAUCGAGCGCCGAGCGCUCGAGAAGGACAUGAGGAUCACCCAUGUAUUCCGAGUGAGUCAGGUCGUGCA,,,17.5,23.4
AUGAUUAUAUUAUACAUGAGGAUCACCCAUGUUAUAAGUCAUGAGGAUAUGGUAUUGUAGUUUUUCCAGAAGGCAUUUAACUUA,7.91,5.47,,
CCGCUGUGAGGAUAUUAGUAGUAGUCAGAAUAGACUAUUACUGAGAAGGCACAUGAGGAUCACCCAUGUGGCGG,,,22.4,31.7
AAUUAUUUUUGAGGAUAUCGUGGUGAAACACCACGAGAAGGCGAGAUAAACAUGAGGAUCACCCAUGUGAGCCUGAUGCUUAUG,,,21.2,44.4
AAACACGGACAUGAGGAUCACCCAUGUGGCGAAAGCCUUGGGAGAAGGCCGUAUGCAAAGCAUACGGAGGAUAUUCAUACCGUG,1410,67.9,,
CCAGGCGUAUAGGAUAUACGUGUCGAGUUCGCUGUAGAAGGAUACACAUGAGGAUCACCCAUGUUUGCCAGUGG,,,24.5,21.2
AGAAACUACGAGAAGGACAUGUGGUCCUUCAGUAACAUGAGGAUCACCCAUGUAGGAUAUCGUAGUUUCAGGAUCGUGAGAUCA,,,150,19.1
UAUAUAUAGUAAGGAUAUGUAUAUGUUUUAUAAACAGAAGGUACUGACAUGAGGAUCACCCAUGUUUUAGUGUGGGCAUGUAGA,,,58.4,92
